Data as given in ChEMBL document CHEMBL5107952, “Synthesis of low-molecular weight fucoidan derivatives and their binding abilities to SARS-CoV-2 spike proteins” (RSC Med Chem, 2021).
Activity calls are given as the source filed them. The calls are words filed in the database; no cut-off is given here.

How the values were obtained:
[1] = molecular target: Spike glycoprotein (Severe acute respiratory syndrome coronavirus 2) (UniProt P0DTC2); assay: Competitive inhibition of biotinylated heparin binding to His-tagged wild type SARS-COV-2 spike protein at 50 uM incubated for 300 sec by biolayer interferometry streptavidin sensor based assay
Spike glycoprotein [2] = molecular target: T1, Spike glycoprotein (Severe acute respiratory syndrome coronavirus 2, UniProt P0DTC2); assay: Competitive inhibition of biotinylated heparin binding to His-tagged wild type SARS-COV-2 spike protein assessed inhibition constant incubated for 300 sec by biolayer interferometry streptavidin sensor based assay
Method in brief: (§1)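 Streptavidin BLI sensor tips loaded with biotinylated heparin and exposed to wild-type S protein (1 μM) mixed with test compound (0–500 μM) in TBS (20 mM Tris, pH 7.4, 0.02% BSA). Bound (%) was taken from the BLI response. IC50 came from nonlinear regression, and Ki was derived from IC50 by the Cheng–Prusoff equation.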

Spike glycoprotein [3] = molecular target: T1, Spike glycoprotein; assay: Competitive inhibition of biotinylated heparin binding to His-tagged wild type SARS-COV-2 spike protein incubated for 300 sec by biolayer interferometry streptavidin sensor based assay; method in brief: as §1

SMILES	inhibition [1]	Ki (Spike glycoprotein [2])	IC50 (Spike glycoprotein [3])
CCCCCCCCO[C@H]1O[C@@H](C)[C@@H](OS(=O)(=O)O)[C@@H](O[C@@H]2O[C@@H](C)[C@@H](OS(=O)(=O)O)[C@@H](O[C@@H]3O[C@@H](C)[C@@H](OS(=O)(=O)O)[C@@H](O[C@@H]4O[C@@H](C)[C@@H](OS(=O)(=O)O)[C@@H](OS(=O)(=O)O)[C@@H]4OS(=O)(=O)O)[C@@H]3OS(=O)(=O)O)[C@@H]2OS(=O)(=O)O)[C@@H]1OS(=O)(=O)O	< 10%		
CCCCCCCCO[C@H]1O[C@@H](C)[C@@H](O[C@@H]2O[C@@H](C)[C@@H](O[C@@H]3O[C@@H](C)[C@@H](O[C@@H]4O[C@@H](C)[C@@H](OS(=O)(=O)O)[C@@H](OS(=O)(=O)O)[C@@H]4OS(=O)(=O)O)[C@@H](OS(=O)(=O)O)[C@@H]3OS(=O)(=O)O)[C@@H](OS(=O)(=O)O)[C@@H]2OS(=O)(=O)O)[C@@H](OS(=O)(=O)O)[C@@H]1OS(=O)(=O)O	Active	3.02 µM	86.9 µM
CCCCCCCCO[C@H]1O[C@@H](C)[C@@H](O[C@@H]2O[C@@H](C)[C@@H](OS(=O)(=O)O)[C@@H](O[C@@H]3O[C@@H](C)[C@@H](O[C@@H]4O[C@@H](C)[C@@H](OS(=O)(=O)O)[C@@H](OS(=O)(=O)O)[C@@H]4OS(=O)(=O)O)[C@@H](OS(=O)(=O)O)[C@@H]3OS(=O)(=O)O)[C@@H]2OS(=O)(=O)O)[C@@H](OS(=O)(=O)O)[C@@H]1OS(=O)(=O)O	Active		
